Results from ChEMBL document CHEMBL3774344, “Role of a Preorganized Scaffold Presenting Four Residues of a GM-3 Lactone Mimetic on Melanoma Progression” (2016).
Calls of active or inactive are those of the source. No cut-off for these calls is given here.

Experiments:
A-375 [1] = assay: Antimigratory activity against human A375 cells at 50 uM after 24 hrs in presence cancer associated fibroblast by 2D-migration assay; assay type: functional, cell-based
In short: (§1)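 A375 cells incubated under hypoxia (1% O2) with conditioned medium from CAFs (derived ex vivo from aggressive human melanoma) or HDFs, with or without 50 μM compound. Cells then assayed for 2D migration or invasion through reconstituted Matrigel barrier in Boyden chambers.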

A-375 [2] = assay: Inhibition of cell invasion in human A375 cells at 50 uM after 24 hrs by Boyden invasion assay in presence of 10% serum; assay type: functional; conditions: A-375, 24 h
In short: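 Cells treated with 50 μM compound, then placed in Boyden chambers (8 μm pores) with Matrigel 3D barrier and allowed to invade toward 10% serum for 24 h. Cells crossing the filter counted. At least three independent experiments; mean and SD.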

A-375 [3] = assay: Inhibition of cell migration in human A375 cells at 50 uM after 24 hrs by 2D-migration assay in presence of 10% serum; assay type: functional; conditions: A-375, 24 h
In short: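 Cells treated with 50 μM compound, then allowed to migrate 24 h toward 10% serum chemoattractant. Cells counted in a randomly chosen field per filter. At least three independent experiments; mean and SD.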

A-375 [4] = assay: Induction of apoptosis in serum-starved human A375 cells after 24 hrs by AnnexinV/PI-staining based flow cytometric analysis; assay type: functional, cell-based
In short: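 A375 cells serum-starved, detached and held in suspension for 24 h with compound. Apoptotic fraction measured by Annexin V–PI staining. At least three independent experiments; mean and SD.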

A-375 [5] = assay: Inhibition of cell adhesion in human A375 cells at 50 uM measured after 4 hrs in presence of fibronectin by crystal violet staining based assay; assay type: functional; conditions: A-375, 4 h
In short: (§2)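 A375 cells treated with 50 μM compound, then allowed to adhere to fibronectin-coated dishes for varying times up to 4 h, with no-fibronectin comparison. Percentage of adhered cells scored by crystal violet. At least three independent experiments; mean and SD.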

[6] = Antitumor activity against mouse B16F10 cells xenografted in C57BL/6 mouse assessed as reduction in tumor volume at 400 ug, ip administered on day 0 to 72 followed by tumor implantation on day 69 measured every 2 to 3 days relative to PBS-treated control; parameters: scale not given: the % may be the effect or the level left
A-375 [7] = assay: Antiinvasion activity in human A375 cells at 50 uM after 24 hrs in presence of cancer associated fibroblast by Boyden invasion assay; assay type: functional, cell-based; in short: as §1
A-375 [8] = assay: Inhibition of cell adhesion in human A375 cells at 50 uM measured from 1 to 3 hrs in presence of fibronectin by crystal violet staining based assay; assay type: functional; in short: as §2

SMILES | Activity (A-375 [1]) | inhibition at 50 µM (A-375 [2]) | inhibition at 50 µM (A-375 [3]) | Activity (A-375 [4]) | inhibition at 50 µM (A-375 [5]) | Activity [6] | Activity (A-375 [7]) | inhibition at 50 µM (A-375 [8])
CC(C)=NOCC(=O)NCCCC[C@@H]1NC(=O)[C@H](CCCCNC(=O)CCCCC(=O)NCCCCCCO[C@H]2O[C@H](CO)[C@H](O)C3=C2SC[C@]2(C[C@@H](O)[C@@H](O)[C@@H]([C@H](O)CO)O2)O3)NC(=O)CNC(=O)[C@@H]2CCCN2C(=O)[C@H](CCCCNC(=O)CCCCC(=O)NCCCCCCO[C@@H]2O[C@@H](CO)[C@@H](O)C3=C2SC[C@@]2(C[C@@H](O)[C@@H](O)[C@@H]([C@H](O)CO)O2)O3)NC(=O)[C@H](C)NC(=O)[C@H](CCCCNC(=O)CCCCC(=O)NCCCCCCO[C@H]2O[C@H](CO)[C@H](O)C3=C2SC[C@]2(C[C@H](O)[C@H](O)[C@H]([C@@H](O)CO)O2)O3)NC(=O)CNC(=O)[C@@H]2CCCN2C(=O)[C@H](CCCCNC(=O)CCCCC(=O)NCCCCCCO[C@@H]2O[C@@H](CO)[C@@H](O)C3=C2SC[C@@]2(C[C@H](O)[C@H](O)[C@H]([C@@H](O)CO)O2)O3)NC1=O | Active | 30% | 30% | Active | 50% | >50% | Active | ≤ 30%
CCCOc1c2cc(CCCn3cc(CCO[C@H]4O[C@H](CO)[C@H](O)C5=C4SC[C@]4(C[C@@H](O)[C@@H](O)[C@@H]([C@@H](O)CO)O4)O5)nn3)cc1Cc1cc(CCCn3cc(CCO[C@H]4O[C@H](CO)[C@H](O)C5=C4SC[C@]4(C[C@@H](O)[C@@H](O)[C@@H]([C@@H](O)CO)O4)O5)nn3)cc(c1OCCC)Cc1cc(CCCn3cc(CCO[C@H]4O[C@H](CO)[C@H](O)C5=C4SC[C@]4(C[C@@H](O)[C@@H](O)[C@@H]([C@@H](O)CO)O4)O5)nn3)cc(c1OCCC)Cc1cc(CCCn3cc(CCO[C@H]4O[C@H](CO)[C@H](O)C5=C4SC[C@]4(C[C@@H](O)[C@@H](O)[C@@H]([C@@H](O)CO)O4)O5)nn3)cc(c1OCCC)C2 | Active | – | – | – | – | – | Active | –
